For twelve compounds, viability, differential viability (reversal) and inhibition results are on record in PubChem BioAssay.

Molecules are shown by their SMILES. Calls of active or inactive are those of the source.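 The calls were made as follows, unless noted: active = viability at or below 10% of carrier control in both of two separate runs; inconclusive = viability at or below 10% in only one of the two runs; inactive = the rest.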

Test [1] in a line: reduced viability of SK-BR-3 breast cancer cells – cell-based, 24 h, human, pilot screen (AID 572).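 Also: compound exposure lasted between 18 and 24 h rather than exactly 24 h; 100% = carrier-treated control wells.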 The note with it: SK-BR-3 viability, CellTiter-Glo luminescence, at 10 µM, stronger effect = lower value. (Cellular ATP, detected with luciferase, serves as a proxy for viable cell number.)
A short description of test [2]: HUVEC growth inhibition – cell-based, human, primary screen (AID 575;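 active = viability at or below 30% in both replicate assays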;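 also: 100% = median of untreated cell wells with 0.1% DMSO on each plate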). The note with it: HUVEC proliferation, CellTiter-Glo luminescence, 72 h; at 10 µM; stronger effect = lower value. The method, boiled down: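 Test system: primary human umbilical vein endothelial cells; medium: endothelial basal medium with 2% FBS plus growth supplements; dosing: 10 µM compound only; times: 72 h treatment at 37 °C; signal: CTG luminescence; read-out: % viability relative to median vehicle-well signal on each plate; control set: vehicle and MePR control wells; plate: 384-well, collagen-coated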

Test [3] is described as follows: H69AR cell proliferation blockers – human, duplicate replicates, primary screen (AID 580;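 active = viability at or under a set limit in both replicates, limit being median viability minus 3 SD, cut at about 48% in these data, passing the limit was not always enough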;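 also: 100% = mean luminescence of untreated wells and 0% = no signal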). The note with it: H69AR lung tumor cells viability, ATP luminescence, 72 h; at 10 µM; stronger effect = lower value.
Test [4] in a line: MRP1 drug-resistance reversers in H69AR cells – cell-based, doxorubicin co-treatment, pilot screen (AID 601;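 active = viability loss from added drug above about 55%, and viability with drug at most 40%, in both replicates, limit read from the data, passing the limit was not always enough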). The note with it: CellTiter-Glo, 72 h, at 10 µM; for differential viability (reversal): stronger effect = higher value.
The nature of test [5]: yeast transport mutant growth inhibition pilot in 384-well plates, post-Golgi transport modulator project (AID 636; in the data active = inhibition above about 31%). Particulars: absorbance 615 nm, about 18 h, stronger effect = higher value.
Test [6] can be described thus: growth suppression of yeast trafficking mutant, preliminary HTS, modulators of trafficking downstream of Golgi apparatus project, 1536-format plate, OD 615 nm (AID 637; in the data active = inhibition above about 30%). The note with it: yeast transport mutant growth, absorbance 615 nm, 18 h; stronger effect = higher value.
Setting [7] is: H69AR cells + 2 uM doxorubicin, measured here: viability with 2 uM doxorubicin, stronger effect = lower value.
The mark [8] stands for this setting: H69AR cells, compound alone cytotoxicity.

One may read the viability as a read-out of living cells in per cent, often relative to untreated cells. Usually inhibition stands for the drop in the measured response relative to a control, in per cent. Turning to `CC1(C)CN=C(N2CCN(c3ncnc4sc5c(c34)CCCC5)CC2)S1`, the viability was 72% (inactive) in test [1]; 54.2% (inactive) in test [2]; 77.3% (inactive) in test [3]; 85.6% in test [4] (setting [7]); 77.3% in test [4] (setting [8]). In test [4] (H69AR cells + 2 uM doxorubicin), the differential viability (reversal) was -8.36% (inactive). The inhibition in test [5] is -1.15% (inactive); in test [6] it was 0.83% (inactive).

On to `O=C1c2ccccc2NC2CCCCCN12` (stereo unspecified), for which the viability was 108% (inactive) in test [1]; 92.9% (inactive) in test [2]; 100% (inactive) in test [3]; 89.8% in test [4] (setting [7]); 100% in test [4] (setting [8]). In test [4] (H69AR cells + 2 uM doxorubicin), the differential viability (reversal) is 10.3% (inactive). The inhibition in test [5] is -2.34% (inactive); in test [6], 1.48% (inactive).

As to `CCc1nnc(SCc2cn3c(C)cc(C)nc3n2)n1N`, the viability in test [1] is 96% (inactive); in test [2], 96.5% (inactive); in test [3], 108% (inactive); in test [4] (setting [7]), 92.2%; in test [4] (setting [8]), 108%. The differential viability (reversal) in test [4] (H69AR cells + 2 uM doxorubicin) was 15.7% (inactive). Further, the inhibition in test [5] was -1.89% (inactive); in test [6] it was -4.91% (inactive).

Consider `O=C(O)c1cccc(COCC(F)(F)C(F)F)c1`, for which the viability in test [1] is 90% (inactive); in test [2] it was 88.2% (inactive); in test [3] it was 102% (inactive); in test [4] (setting [7]), 95.9%; in test [4] (setting [8]), 102%. Moreover, the differential viability (reversal) in test [4] (H69AR cells + 2 uM doxorubicin) is 6.01% (inactive). The inhibition in test [5] was -0.41% (inactive); in test [6], -3.87% (inactive).

Regarding `C/C(=C\c1ccco1)C1C(C#N)=C(N)OC2=C1C(=O)CC(C)(C)C2` (stereo unspecified), the viability was 110% (inactive) in test [1]; 108% (inactive) in test [2]; 80.1% (inactive) in test [3]; 89.2% in test [4] (setting [7]); 80.1% in test [4] (setting [8]). Also, in test [4] (H69AR cells + 2 uM doxorubicin), the differential viability (reversal) was -9.17% (inactive). Also, the inhibition was -7.43% (inactive) in test [5] and 1.09% (inactive) in test [6].

Regarding `CCCN(CC1CC1)C(=O)Nc1ccccc1C`, the viability in test [1] is 94% (inactive); in test [2] it was 101% (inactive); in test [3] it was 104% (inactive); in test [4] (setting [7]), 92.2%; in test [4] (setting [8]) it was 104%. For the same compound, in test [4] (H69AR cells + 2 uM doxorubicin), the differential viability (reversal) was 12.2% (inactive). Also, the inhibition was -1.04% (inactive) in test [5] and -12.9% (inactive) in test [6].

In the case of `COc1cc2c(cc1OC)CN(CC(=O)Nc1cccc(C)c1)CC2`, the viability in test [1] was 117% (inactive); in test [2] it was 90.4% (inactive); in test [3] it was 93.1% (inactive); in test [4] (setting [7]), 83.9%; in test [4] (setting [8]) it was 93.1%. For the same compound, the differential viability (reversal) in test [4] (H69AR cells + 2 uM doxorubicin) was 9.21% (inactive). Moreover, the inhibition in test [5] is 0.14% (inactive); in test [6], -7.9% (inactive).

`Cc1ccc(CN2C(=O)CCC2C(=O)NCCCN2CCCC(C)C2)cc1` (stereo unspecified): the viability was 82% (inactive) in test [1]; 113% (inactive) in test [2]; 97.4% (inactive) in test [3]; 88.4% in test [4] (setting [7]); 97.4% in test [4] (setting [8]). Moreover, the differential viability (reversal) in test [4] (H69AR cells + 2 uM doxorubicin) is 8.96% (inactive). In addition, the inhibition was -3.07% (inactive) in test [5] and -3.45% (inactive) in test [6].

For the compound `O=C(Nc1cccnc1)Nc1ccc(F)c(Cl)c1`, the viability is 82% (inactive) in test [1]; 86.6% (inactive) in test [2]; 105% (inactive) in test [3]; 100% in test [4] (setting [7]); 105% in test [4] (setting [8]). The differential viability (reversal) in test [4] (H69AR cells + 2 uM doxorubicin) is 4.77% (inactive). Moreover, the inhibition in test [5] was -2.19% (inactive); in test [6], 12% (inactive).

Turning to `N#CC1=C(N)OC2=C(CCC/C2=C/c2ccoc2)C1c1ccoc1` (stereo unspecified), the viability in test [1] is 87% (inactive); in test [2] it was 99.1% (inactive); in test [3], 80.8% (inactive); in test [4] (setting [7]) it was 77.9%; in test [4] (setting [8]) it was 80.8%. In addition, the differential viability (reversal) in test [4] (H69AR cells + 2 uM doxorubicin) was 2.94% (inactive). The inhibition in test [5] was -5.95% (inactive); in test [6], 0.18% (inactive).

For `CCCc1ccccc1OCCNC(C)=O`, the viability in test [1] was 103% (inactive); in test [2] it was 99.5% (inactive); in test [3], 102% (inactive); in test [4] (setting [7]), 90.4%; in test [4] (setting [8]), 102%. In addition, the differential viability (reversal) in test [4] (H69AR cells + 2 uM doxorubicin) is 11.2% (inactive). In addition, the inhibition is -3.87% (inactive) in test [5] and 0% (inactive) in test [6].

For the compound `CCN1C(=O)C(C(=O)Nc2ccc(OC)cc2)C2CC1(C)Oc1ccccc12` (stereo unspecified), the viability is 80% (inactive) in test [1]; 110% (inactive) in test [2]; 86.4% (inactive) in test [3]; 96.4% in test [4] (setting [7]); 86.4% in test [4] (setting [8]). For the same compound, the differential viability (reversal) in test [4] (H69AR cells + 2 uM doxorubicin) is -10% (inactive). Moreover, the inhibition in test [5] is -8.51% (inactive); in test [6] it was -1.64% (inactive).
